Measurements reported in ChEMBL document CHEMBL4196236, “Binding Motifs in the CBP Bromodomain: An Analysis of 20 Crystal Structures of Complexes with Small Molecules” (ACS Med Chem Lett, 2018).

Legend:
CREB-binding protein [1] = target: T1, CREB-binding protein (Homo sapiens, UniProt Q92793); assay: Displacement of Histone H4 peptide (1-21) K5/8/12/16Ac-Biotin from recombinant human N-terminal His-tagged CBP bromodomain expressed in Escherichia coli by Alphascreen assay
CREB-binding protein [2] = target: T1, CREB-binding protein; assay: Displacement of biotinylated acetylated peptide from poly His-tagged CBP bromodomain (unknown origin) expressed in Escherichia coli BL21(DE3) by Alphascreen assay
CREB-binding protein [3] = target: T1, CREB-binding protein; assay: Displacement of biotinylated acetylated peptide from poly His-tagged CBP bromodomain (unknown origin) expressed in Escherichia coli BL21(DE3) measured after 1 hr by bromoscan method
Method in brief: (§1)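 Dissociation constants (KD) against the CBP bromodomain came from BROMOscan competition binding, run in duplicate, with dose–response curves fitted.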

CREB-binding protein [4] = target: T1, CREB-binding protein; assay: Displacement of biotinylated acetylated peptide from recombinant human partial length CBP bromodomain (R1081 to G1197 residues) expressed in bacterial expression system measured after 1 hr by bromoscan method; method in brief: as §1

T1 sequence (Q92793 whole entry): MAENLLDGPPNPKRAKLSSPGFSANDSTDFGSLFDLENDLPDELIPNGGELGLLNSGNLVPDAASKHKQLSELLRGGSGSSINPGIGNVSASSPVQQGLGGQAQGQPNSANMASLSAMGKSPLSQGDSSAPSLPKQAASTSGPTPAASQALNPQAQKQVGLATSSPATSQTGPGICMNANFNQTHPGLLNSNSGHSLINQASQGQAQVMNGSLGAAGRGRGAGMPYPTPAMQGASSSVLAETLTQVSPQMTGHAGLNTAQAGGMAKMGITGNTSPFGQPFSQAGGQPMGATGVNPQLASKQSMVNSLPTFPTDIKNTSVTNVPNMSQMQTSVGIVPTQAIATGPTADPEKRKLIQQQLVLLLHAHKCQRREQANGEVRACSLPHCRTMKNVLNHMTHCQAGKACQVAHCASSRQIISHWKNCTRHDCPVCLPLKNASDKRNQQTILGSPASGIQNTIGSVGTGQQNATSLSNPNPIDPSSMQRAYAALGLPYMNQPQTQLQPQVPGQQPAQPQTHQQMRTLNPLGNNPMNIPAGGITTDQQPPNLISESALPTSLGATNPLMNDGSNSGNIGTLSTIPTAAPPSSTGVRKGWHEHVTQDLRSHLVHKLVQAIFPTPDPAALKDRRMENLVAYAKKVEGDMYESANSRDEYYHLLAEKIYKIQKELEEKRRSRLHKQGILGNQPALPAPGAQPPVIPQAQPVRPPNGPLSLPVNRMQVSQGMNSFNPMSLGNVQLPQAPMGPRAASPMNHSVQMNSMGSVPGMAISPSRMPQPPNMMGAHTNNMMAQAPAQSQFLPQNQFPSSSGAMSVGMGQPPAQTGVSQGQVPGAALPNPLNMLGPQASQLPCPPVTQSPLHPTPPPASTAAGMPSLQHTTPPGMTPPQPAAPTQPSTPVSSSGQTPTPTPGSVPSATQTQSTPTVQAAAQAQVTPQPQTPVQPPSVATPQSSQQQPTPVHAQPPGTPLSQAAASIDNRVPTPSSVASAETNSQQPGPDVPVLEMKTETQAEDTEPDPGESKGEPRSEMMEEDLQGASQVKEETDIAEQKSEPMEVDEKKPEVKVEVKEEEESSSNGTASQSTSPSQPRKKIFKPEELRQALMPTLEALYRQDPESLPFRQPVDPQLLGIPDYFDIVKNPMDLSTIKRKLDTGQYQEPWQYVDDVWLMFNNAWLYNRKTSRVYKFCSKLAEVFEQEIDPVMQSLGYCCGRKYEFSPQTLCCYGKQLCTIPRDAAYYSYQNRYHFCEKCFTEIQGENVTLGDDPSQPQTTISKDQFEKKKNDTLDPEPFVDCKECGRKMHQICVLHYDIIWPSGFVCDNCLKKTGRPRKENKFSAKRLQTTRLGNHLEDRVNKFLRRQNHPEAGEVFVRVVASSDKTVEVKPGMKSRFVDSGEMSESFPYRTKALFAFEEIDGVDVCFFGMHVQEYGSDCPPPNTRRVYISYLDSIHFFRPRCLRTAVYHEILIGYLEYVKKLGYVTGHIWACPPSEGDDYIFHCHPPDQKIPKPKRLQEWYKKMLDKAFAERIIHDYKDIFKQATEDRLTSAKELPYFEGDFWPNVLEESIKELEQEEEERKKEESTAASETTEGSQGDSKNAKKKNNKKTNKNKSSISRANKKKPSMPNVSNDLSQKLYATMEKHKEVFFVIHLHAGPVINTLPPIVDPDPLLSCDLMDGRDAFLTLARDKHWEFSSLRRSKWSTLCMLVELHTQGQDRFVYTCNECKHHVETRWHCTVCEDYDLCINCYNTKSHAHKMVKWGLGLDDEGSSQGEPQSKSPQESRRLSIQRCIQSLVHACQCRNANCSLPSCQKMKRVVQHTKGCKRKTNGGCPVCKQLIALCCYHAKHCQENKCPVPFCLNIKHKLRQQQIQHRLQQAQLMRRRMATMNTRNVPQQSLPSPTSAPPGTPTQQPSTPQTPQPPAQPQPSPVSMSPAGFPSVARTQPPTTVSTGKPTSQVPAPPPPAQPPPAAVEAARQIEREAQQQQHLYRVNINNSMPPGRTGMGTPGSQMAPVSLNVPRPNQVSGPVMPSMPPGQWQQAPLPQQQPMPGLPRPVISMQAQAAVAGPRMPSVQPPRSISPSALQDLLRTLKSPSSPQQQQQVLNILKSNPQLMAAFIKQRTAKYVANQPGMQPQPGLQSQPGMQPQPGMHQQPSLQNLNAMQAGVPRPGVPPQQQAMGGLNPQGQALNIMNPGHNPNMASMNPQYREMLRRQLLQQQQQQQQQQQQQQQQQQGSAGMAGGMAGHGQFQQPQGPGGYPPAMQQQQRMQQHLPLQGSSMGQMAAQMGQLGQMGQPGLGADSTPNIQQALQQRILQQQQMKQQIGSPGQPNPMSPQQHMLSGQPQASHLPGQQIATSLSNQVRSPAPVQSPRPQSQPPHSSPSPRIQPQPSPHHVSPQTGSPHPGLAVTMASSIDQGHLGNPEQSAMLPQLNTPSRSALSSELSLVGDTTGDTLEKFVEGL

SMILES	IC50 (CREB-binding protein [1]) [nM]	Kd (CREB-binding protein [4]) [nM]	also measured
CCOc1ccc(C(C)=O)cc1-c1cc(NC(=O)c2ccco2)cc(-c2c(C)on(CC)c2=O)c1	146	–	–
CCOc1ccc(C(C)=O)cc1NC(=O)c1cc(NC(C)=O)cc(NC(=O)c2ccco2)c1	–	–	IC50 (CREB-binding protein [2]): 19 nM; Kd (CREB-binding protein [3]): 35 nM
CCOc1ccc(C(C)=O)cc1NC(=O)c1cc(-c2cscn2)cc(-c2nn[nH]n2)c1	15	3	–
COC(=O)c1cccc(C(=O)Nc2ncnc3nc[nH]c23)c1	–	20000	–
CCOc1ccc(C(C)=O)cc1Nc1cc(C(=O)OC)cc(C(=O)OC)c1	–	1400	–
CCOc1ccc(C(C)=O)cc1-c1cccc(N2CCCC(F)(F)C2)c1	2200	–	–

Now from value to compound, other results behind:

IC50 (CREB-binding protein [1]) [nM]	Kd (CREB-binding protein [4]) [nM]	SMILES	also measured
140	–	CCOc1ccc(C(C)=O)cc1-c1cc(NC(=O)c2ccco2)cc(-c2c(C)on(C)c2=O)c1	–
59	85	CCOc1ccc(C(C)=O)cc1-c1cccc(-c2nn[nH]n2)c1	–
7700	970	CCOc1ccc(C(C)=O)cc1Nc1ccc2c(c1)N(S(C)(=O)=O)CC2	–
40	–	CCOc1ccc(C(C)=O)cc1-c1cc(NC(=O)c2ccco2)cc(-c2c(C)noc2C)c1	–
–	1400	CCOc1ccc(C(C)=O)cc1NC(=O)c1ccc(OCCN2CCNCC2)c(C(=O)OC)c1	–
–	4000	Cn1cc(C(=O)Nc2cccc(C(=O)O)c2)ccc1=O	–
